Measured values: ChEMBL document CHEMBL4689842, “EUbOPEN Chemogenomics Library wave 1” (2021)

System: HEK-293T
Assay: Multiplex assay against HEK293T;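 for Population Tubulin-Different-Phenotype (%): share of the cells with healthy nuclei that show this phenotype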
Format: toxicity, cell-based
Details: human
How it was run: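 At seeding, live cells were stained with Hoechst33342, BioTracker Green Microtubule Cytoskeleton Dye, MitoTracker Red and Annexin V Alexa Fluor 680. After compound addition they were imaged on a CQ1 microscope at 37°C and 5% CO2, and CellPathfinder machine-learning gating sorted them into Hoechst high-intensity objects or normal cells, with normal cells further split into healthy, pyknosed or fragmented nuclei and pyknosed cells into mitotic or apoptotic. Tubulin, mitochondrial-mass and membrane-permeability phenotypes are given as per cents of cells with healthy nuclei.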

[1] = 12 h, 1 µM, compound concentration 1 uM, replicate 1
[2] = 12 h, 1 µM, compound concentration 1 uM, replicate 2
[3] = 12 h, 10 µM, compound concentration 10 uM, replicate 1
[4] = 12 h, 10 µM, compound concentration 10 uM, replicate 2
[5] = 24 h, 1 µM, compound concentration 1 uM, replicate 1
[6] = 24 h, 1 µM, compound concentration 1 uM, replicate 2
[7] = 24 h, 10 µM, compound concentration 10 uM, replicate 1
[8] = 24 h, 10 µM, compound concentration 10 uM, replicate 2
[9] = 48 h, 1 µM, compound concentration 1 uM, replicate 1
[10] = 48 h, 1 µM, compound concentration 1 uM, replicate 2
[11] = 48 h, 10 µM, compound concentration 10 uM, replicate 1
[12] = 48 h, 10 µM, compound concentration 10 uM, replicate 2

N#Cc1cccc(C(=O)Nc2cc(-c3ccccc3)nn2-c2ccccc2)c1
Population Apoptotic (%) [1]: 48% | Population Healthy Nuclei (%) [1]: 41% | Population Hoechst High Intensity Objects (%) [1]: 13% | Population Membrane Permeable-Phenotype (%) [1]: 2% | Population Mitochondria Different-Phenotype (%) [1]: 85% | Population Mitotic Cells (%) [1]: 51% | Population Normal (%) [1]: 86% | Population Pyknosed Nuclei (%) [1]: 49% | Population Tubulin-Different-Phenotype (%) [1]: 64% | Total Cell Count [1]: 315 | Population Apoptotic (%) [2]: 16% | Population Fragmented Nuclei (%) [2]: 8% | Population Healthy Nuclei (%) [2]: 42% | Population Hoechst High Intensity Objects (%) [2]: 6% | Population Membrane Permeable-Phenotype (%) [2]: 18% | Population Mitochondria Different-Phenotype (%) [2]: 23% | Population Mitotic Cells (%) [2]: 83% | Population Normal (%) [2]: 93% | Population Pyknosed Nuclei (%) [2]: 48% | Population Tubulin-Different-Phenotype (%) [2]: 45% | Total Cell Count [2]: 182 | Population Apoptotic (%) [3]: 73% | Population Fragmented Nuclei (%) [3]: 8% | Population Healthy Nuclei (%) [3]: 33% | Population Hoechst High Intensity Objects (%) [3]: 14% | Population Membrane Permeable-Phenotype (%) [3]: 5% | Population Mitochondria Different-Phenotype (%) [3]: 97% | Population Mitotic Cells (%) [3]: 26% | Population Normal (%) [3]: 86% | Population Pyknosed Nuclei (%) [3]: 57% | Total Cell Count [3]: 300 | Population Apoptotic (%) [4]: 45% | Population Fragmented Nuclei (%) [4]: 5% | Population Healthy Nuclei (%) [4]: 25% | Population Hoechst High Intensity Objects (%) [4]: 5% | Population Membrane Permeable-Phenotype (%) [4]: 14% | Population Mitochondria Different-Phenotype (%) [4]: 73% | Population Mitotic Cells (%) [4]: 54% | Population Normal (%) [4]: 94% | Population Pyknosed Nuclei (%) [4]: 68% | Population Tubulin-Different-Phenotype (%) [4]: 100% | Total Cell Count [4]: 174 | Population Apoptotic (%) [5]: 45% | Population Fragmented Nuclei (%) [5]: 9% | Population Healthy Nuclei (%) [5]: 37% | Population Hoechst High Intensity Objects (%) [5]: 12% | Population Membrane Permeable-Phenotype (%) [5]: 4% | Population Mitochondria Different-Phenotype (%) [5]: 61% | Population Mitotic Cells (%) [5]: 54% | Population Normal (%) [5]: 87% | Population Pyknosed Nuclei (%) [5]: 53% | Population Tubulin-Different-Phenotype (%) [5]: 51% | Total Cell Count [5]: 328 | Population Apoptotic (%) [6]: 12% | Population Fragmented Nuclei (%) [6]: 6% | Population Healthy Nuclei (%) [6]: 53% | Population Hoechst High Intensity Objects (%) [6]: 4% | Population Membrane Permeable-Phenotype (%) [6]: 14% | Population Mitochondria Different-Phenotype (%) [6]: 21% | Population Mitotic Cells (%) [6]: 88% | Population Normal (%) [6]: 95% | Population Pyknosed Nuclei (%) [6]: 39% | Population Tubulin-Different-Phenotype (%) [6]: 45% | Total Cell Count [6]: 200 | Population Apoptotic (%) [7]: 65% | Population Fragmented Nuclei (%) [7]: 7% | Population Healthy Nuclei (%) [7]: 27% | Population Hoechst High Intensity Objects (%) [7]: 15% | Population Membrane Permeable-Phenotype (%) [7]: 4% | Population Mitochondria Different-Phenotype (%) [7]: 97% | Population Mitotic Cells (%) [7]: 34% | Population Normal (%) [7]: 84% | Population Pyknosed Nuclei (%) [7]: 65% | Population Tubulin-Different-Phenotype (%) [7]: 95% | Total Cell Count [7]: 309 | Population Apoptotic (%) [8]: 67% | Population Fragmented Nuclei (%) [8]: 5% | Population Healthy Nuclei (%) [8]: 31% | Population Hoechst High Intensity Objects (%) [8]: 4% | Population Membrane Permeable-Phenotype (%) [8]: 8% | Population Mitochondria Different-Phenotype (%) [8]: 84% | Population Mitotic Cells (%) [8]: 33% | Population Normal (%) [8]: 95% | Population Pyknosed Nuclei (%) [8]: 62% | Population Tubulin-Different-Phenotype (%) [8]: 100% | Total Cell Count [8]: 167 | Population Apoptotic (%) [9]: 46% | Population Fragmented Nuclei (%) [9]: 11% | Population Healthy Nuclei (%) [9]: 49% | Population Hoechst High Intensity Objects (%) [9]: 15% | Population Membrane Permeable-Phenotype (%) [9]: 4% | Population Mitochondria Different-Phenotype (%) [9]: 29% | Population Mitotic Cells (%) [9]: 53% | Population Normal (%) [9]: 84% | Population Pyknosed Nuclei (%) [9]: 38% | Population Tubulin-Different-Phenotype (%) [9]: 44% | Total Cell Count [9]: 415 | Population Apoptotic (%) [10]: 19% | Population Fragmented Nuclei (%) [10]: 6% | Population Healthy Nuclei (%) [10]: 77% | Population Hoechst High Intensity Objects (%) [10]: 4% | Population Membrane Permeable-Phenotype (%) [10]: 15% | Population Mitochondria Different-Phenotype (%) [10]: 4% | Population Mitotic Cells (%) [10]: 80% | Population Normal (%) [10]: 95% | Population Pyknosed Nuclei (%) [10]: 16% | Population Tubulin-Different-Phenotype (%) [10]: 42% | Total Cell Count [10]: 356 | Population Apoptotic (%) [11]: 53% | Population Fragmented Nuclei (%) [11]: 14% | Population Healthy Nuclei (%) [11]: 23% | Population Hoechst High Intensity Objects (%) [11]: 11% | Population Membrane Permeable-Phenotype (%) [11]: 5% | Population Mitochondria Different-Phenotype (%) [11]: 78% | Population Mitotic Cells (%) [11]: 46% | Population Normal (%) [11]: 88% | Population Pyknosed Nuclei (%) [11]: 62% | Population Tubulin-Different-Phenotype (%) [11]: 100% | Total Cell Count [11]: 332 | Population Apoptotic (%) [12]: 63% | Population Fragmented Nuclei (%) [12]: 6% | Population Healthy Nuclei (%) [12]: 42% | Population Hoechst High Intensity Objects (%) [12]: 7% | Population Membrane Permeable-Phenotype (%) [12]: 17% | Population Mitochondria Different-Phenotype (%) [12]: 65% | Population Mitotic Cells (%) [12]: 36% | Population Normal (%) [12]: 92% | Population Pyknosed Nuclei (%) [12]: 50% | Population Tubulin-Different-Phenotype (%) [12]: 98% | Total Cell Count [12]: 204
